Results from ChEMBL document CHEMBL3046871, “Antimicrobial and antiprotozoal activities of secondary metabolites from the fungus Eurotium repens” (Med Chem Res, 2012).
Converted amounts (≈) assume the structure as drawn. Blank lines part the entries; values can stand above or below the compound they belong to. The source made the active and inactive calls. No cut-off for these calls is given here.

What was measured:
Aspergillus fumigatus = assay: Antifungal activity against Aspergillus fumigatus ATCC 204305; format: functional, organism-based
Plasmodium falciparum [1] = assay: Antimalarial activity against chloroquine-sensitive Plasmodium falciparum D6 after 72 hr by plasmodial LDH assay; format: functional, organism-based
How it was run: (§1)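 Compounds dissolved in DMSO (2 mg/ml stock), serially diluted. Culture at 2% parasitemia and 2% hematocrit in RPMI 1640 with 10% human serum and 60 μg/ml amikacin, under 90% N2/5% O2/5% CO2, 37°C for 72 h. LDH read-out: Malstat reagent 30 min, then NBT/PES 1 h in dark, acetic acid stop, absorbance 650 nm. IC50 from dose–response curves. Chloroquine positive control; 0.25% DMSO vehicle.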

Cryptococcus neoformans [2] = assay: Antifungal activity against Cryptococcus neoformans ATCC 90113; format: functional, organism-based
Staphylococcus aureus [3] = assay: Antibacterial activity against methicillin-resistant Staphylococcus aureus ATCC 33591; format: functional, organism-based
Nakaseomyces glabratus [4] = assay: Antifungal activity against Candida glabrata ATCC 90030; format: functional, organism-based
[5] = system: Mycobacterium intracellulare; assay: Antibacterial activity against Mycobacterium intracellulare ATCC 23068; format: functional, organism-based
Staphylococcus aureus [6] = assay: Antibacterial activity against Staphylococcus aureus ATCC 29213; format: functional, organism-based
Escherichia coli = assay: Antibacterial activity against Escherichia coli ATCC 35218; format: functional, organism-based
Vero = assay: Cytotoxicity against Chlorocebus aethiops (African green monkey) Vero cells after 48 hr by neutral red assay; format: cell-based, Chlorocebus sabaeus
Pichia kudriavzevii [7] = assay: Antifungal activity against Pichia kudriavzevii ATCC 6258 at 20 ug/ml; format: functional, organism-based
Candida albicans = assay: Antifungal activity against Candida albicans ATCC 90028; format: functional, organism-based
Plasmodium falciparum [8] = assay: Antimalarial activity against chloroquine-resistant Plasmodium falciparum W2 after 72 hr by plasmodial LDH assay; format: functional, organism-based; how it was run: as §1
Pseudomonas aeruginosa = assay: Antibacterial activity against Pseudomonas aeruginosa ATCC 27853; format: functional, organism-based
Pichia kudriavzevii [9] = assay: Antifungal activity against Pichia kudriavzevii ATCC 6258; format: functional, organism-based
Staphylococcus aureus [10] = assay: Antibacterial activity against Staphylococcus aureus ATCC 29213 at 20 ug/ml; format: functional, organism-based
Cryptococcus neoformans [11] = assay: Antifungal activity against Cryptococcus neoformans ATCC 90113 at 20 ug/ml; format: functional, organism-based
Leishmania donovani = assay: Antileishmanial activity against promastigote form of Leishmania donovani after 48 hr by alamar blue assay; format: functional, organism-based
How it was run: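 A 3-day-old promastigote culture grown in RPMI 1640 with 10% FCS at 26°C was diluted to 5 × 10^5/ml. Drug dilutions were made directly in the cell suspension, then incubated 48 h at 26°C. Growth was read by Alamar blue fluorescence (ex 544/em 590 nm). IC50 came from dose–response curves, with pentamidine and amphotericin B as standards.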

Nakaseomyces glabratus [12] = assay: Antifungal activity against Candida glabrata ATCC 90030 at 20 ug/ml; format: functional, organism-based
Staphylococcus aureus [13] = assay: Antibacterial activity against methicillin-resistant Staphylococcus aureus ATCC 33591 at 20 ug/ml; format: functional, organism-based
[14] = Plasmodium falciparum, D6, 72 h, read-out: IC50
[15] = Plasmodium falciparum, W2, 72 h, read-out: IC50
[16] = Leishmania donovani, 48 h, read-out: IC50

SMILES: CCC/C=C/c1cc2c(C=O)c(O)c(CC=C(C)C)cc2o1
Activity (Aspergillus fumigatus): inactive | IC50 (Plasmodium falciparum [1]; [14]): 3 µg/mL (≈ 10.1 µM) | IC50 (Cryptococcus neoformans [2]): 5.31 µg/mL (≈ 17.8 µM) | IC50 (Staphylococcus aureus [3]): 5.4 µg/mL (≈ 18.1 µM) | IC50 (Nakaseomyces glabratus [4]): 1.13 µg/mL (≈ 3.79 µM) | Activity [5]: inactive | IC50 (Staphylococcus aureus [6]): 7.75 µg/mL (≈ 26 µM) | Activity (Escherichia coli): inactive | IC50 (Vero): Non-toxic | Activity (Pichia kudriavzevii [7]): inactive | Activity (Candida albicans): inactive | IC50 (Plasmodium falciparum [8]; [15]): 2.8 µg/mL (≈ 9.38 µM) | Activity (Pseudomonas aeruginosa): inactive

IC50 (Cryptococcus neoformans [2]): 1.23 µg/mL (≈ 1.33 µM) | IC50 (Pichia kudriavzevii [9]): 0.36 µg/mL (≈ 0.39 µM) | IC50 (Nakaseomyces glabratus [4]): 0.32 µg/mL (≈ 0.346 µM)
SMILES: C[C@@H]1[C@H](O)[C@@H](C)/C=C/C=C/C=C/C=C/C=C/C=C/C=C/[C@H](O[C@@H]2O[C@H](C)[C@@H](O)[C@H](N)[C@@H]2O)C[C@@H]2O[C@](O)(C[C@@H](O)C[C@@H](O)[C@H](O)CC[C@@H](O)C[C@@H](O)CC(=O)O[C@H]1C)C[C@H](O)[C@H]2C(=O)O [AMPHOTERICIN B]

SMILES: CCCCC/C=C/c1c(O)cc(CC=C(C)C)c(O)c1CO
Activity (Aspergillus fumigatus): inactive | IC50 (Plasmodium falciparum [1]; [14]): 3 µg/mL (≈ 9.85 µM) | Activity (Staphylococcus aureus [10]): inactive | IC50 (Staphylococcus aureus [3]): 12 µg/mL (≈ 39.3 µM) | Activity (Cryptococcus neoformans [11]): inactive | IC50 (Nakaseomyces glabratus [4]): 7.17 µg/mL (≈ 23.6 µM) | Activity [5]: inactive | Activity (Escherichia coli): inactive | IC50 (Vero): Non-toxic | Activity (Pichia kudriavzevii [7]): inactive | Activity (Candida albicans): inactive | IC50 (Plasmodium falciparum [8]; [15]): 2.8 µg/mL (≈ 9.2 µM) | IC50 (Leishmania donovani; [16]): 19 µg/mL (≈ 62.4 µM) | Activity (Pseudomonas aeruginosa): inactive

SMILES: CCCCCCCc1c(O)cc(CC=C(C)C)c(O)c1C=O [FLAVOGLAUCIN]
Activity (Aspergillus fumigatus): inactive | IC50 (Plasmodium falciparum [1]; [14]): 3 µg/mL (≈ 9.85 µM) | IC50 (Staphylococcus aureus [3]): 10.4 µg/mL (≈ 34.2 µM) | Activity (Cryptococcus neoformans [11]): inactive | Activity (Nakaseomyces glabratus [12]): inactive | Activity [5]: inactive | IC50 (Staphylococcus aureus [6]): 14.3 µg/mL (≈ 47 µM) | Activity (Escherichia coli): inactive | IC50 (Vero): Non-toxic | Activity (Pichia kudriavzevii [7]): inactive | Activity (Candida albicans): inactive | IC50 (Leishmania donovani; [16]): 23 µg/mL (≈ 75.6 µM) | Activity (Pseudomonas aeruginosa): inactive

SMILES: CCC/C=C/C=C/c1c(O)cc(CC=C(C)C)c(O)c1C=O [DIHYDROAUROGLAUCIN]
Activity (Aspergillus fumigatus): inactive | IC50 (Plasmodium falciparum [1]): Not Active | Activity (Staphylococcus aureus [10]): inactive | Activity (Staphylococcus aureus [13]): inactive | Activity (Cryptococcus neoformans [11]): inactive | IC50 (Nakaseomyces glabratus [4]): 2.39 µg/mL (≈ 7.96 µM) | Activity [5]: inactive | Activity (Escherichia coli): inactive | IC50 (Vero): Non-toxic | Activity (Pichia kudriavzevii [7]): inactive | Activity (Candida albicans): inactive | IC50 (Plasmodium falciparum [8]): Not Active | IC50 (Leishmania donovani; [16]): 20 µg/mL (≈ 66.6 µM) | Activity (Pseudomonas aeruginosa): inactive

SMILES: CCCCC/C=C/c1c(O)cc(CC=C(C)C)c(O)c1C=O [TETRAHYDROAUROGLAUCIN]
Activity (Aspergillus fumigatus): inactive | IC50 (Plasmodium falciparum [1]; [14]): 2.8 µg/mL (≈ 9.26 µM) | Activity (Staphylococcus aureus [13]): inactive | Activity (Cryptococcus neoformans [11]): inactive | IC50 (Nakaseomyces glabratus [4]): 6.15 µg/mL (≈ 20.3 µM) | Activity [5]: inactive | IC50 (Staphylococcus aureus [6]): 13.5 µg/mL (≈ 44.7 µM) | Activity (Escherichia coli): inactive | IC50 (Vero): Non-toxic | Activity (Pichia kudriavzevii [7]): inactive | Activity (Candida albicans): inactive | IC50 (Plasmodium falciparum [8]; [15]): 2.3 µg/mL (≈ 7.61 µM) | IC50 (Leishmania donovani; [16]): 22 µg/mL (≈ 72.7 µM) | Activity (Pseudomonas aeruginosa): inactive

SMILES: C=CC(C)(C)c1[nH]c2c(CC=C(C)C)cc(CC=C(C)C)cc2c1C[C@@H]1NC(=O)[C@H](C)NC1=O [ECHINULIN]
Activity (Aspergillus fumigatus): inactive | IC50 (Plasmodium falciparum [1]): Not Active | Activity (Staphylococcus aureus [10]): inactive | Activity (Staphylococcus aureus [13]): inactive | Activity (Cryptococcus neoformans [11]): inactive | Activity (Nakaseomyces glabratus [12]): inactive | Activity [5]: inactive | Activity (Escherichia coli): inactive | IC50 (Vero): Non-toxic | Activity (Pichia kudriavzevii [7]): inactive | Activity (Candida albicans): inactive | IC50 (Plasmodium falciparum [8]): Not Active | IC50 (Leishmania donovani): Not Active | Activity (Pseudomonas aeruginosa): inactive

SMILES: C/C=C/C=C/C=C/c1c(O)cc(CC=C(C)C)c(O)c1C=O [AUROGLAUCIN]
Activity (Aspergillus fumigatus): inactive | Activity (Staphylococcus aureus [10]): inactive | Activity (Staphylococcus aureus [13]): inactive | IC50 (Pichia kudriavzevii [9]): 10.9 µg/mL (≈ 36.6 µM) | Activity (Cryptococcus neoformans [11]): inactive | IC50 (Nakaseomyces glabratus [4]): 7.33 µg/mL (≈ 24.6 µM) | Activity [5]: inactive | Activity (Escherichia coli): inactive | IC50 (Vero): Non-toxic | Activity (Candida albicans): inactive | IC50 (Leishmania donovani; [16]): 7.5 µg/mL (≈ 25.1 µM) | Activity (Pseudomonas aeruginosa): inactive

SMILES: Cc1c(O)cc(O)c2c1COC2=O [5,7-DIHYDROXY-4-METHYLPHTHALIDE]
Activity (Aspergillus fumigatus): inactive | IC50 (Plasmodium falciparum [1]): Not Active | Activity (Staphylococcus aureus [10]): inactive | IC50 (Cryptococcus neoformans [2]): 18.1 µg/mL (≈ 100 µM) | Activity (Staphylococcus aureus [13]): inactive | Activity (Nakaseomyces glabratus [12]): inactive | Activity [5]: inactive | Activity (Escherichia coli): inactive | IC50 (Vero): Non-toxic | Activity (Pichia kudriavzevii [7]): inactive | Activity (Candida albicans): inactive | IC50 (Plasmodium falciparum [8]): Not Active | IC50 (Leishmania donovani): Not Active | Activity (Pseudomonas aeruginosa): inactive
